ChEMBL document CHEMBL4304756, “Second-Generation Tryptamine Derivatives Potently Sensitize Colistin Resistant Bacteria to Colistin” (ACS Med Chem Lett, 2019)
Activity calls are given as the source filed them. The calls are words filed in the database; no cut-off is given here.

Tests used:
[1] = tested on: Acinetobacter baumannii; assay: Antivirulence activity in Acinetobacter baumannii 4106 infected Galleria mellonella larvae model assessed as survival rate at 100 mg/kg measured at 24 hrs interval over 4 days; type: functional
In short: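 A. baumannii 4106 was given to Galleria mellonella larvae at 6 × 10^5 CFU, the lethal inoculum found by dose escalation. Larvae were treated with colistin 50 mg/kg, adjuvant 50 mg/kg, colistin plus adjuvant (50 mg/kg each), or tigecycline 100 mg/kg as positive control. Survival was scored out to day 4.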

[2] = tested on: Klebsiella pneumoniae; assay: Potentiation of colistin-induced antibacterial activity against Klebsiella pneumoniae 2210291 harbouring mcr-1 gene assessed as colistin MIC at 50 uM incubated for 16 hrs by broth microdilution method (reference value: 16 ug/ml); type: functional; conditions: Klebsiella pneumoniae, 2210291, 16 h
[3] = tested on: Escherichia coli; assay: Potentiation of colistin-induced antibacterial activity against Escherichia coli YD626 assessed as colistin MIC at 50 uM incubated for 16 hrs by broth microdilution method (reference value: 1 ug/ml); type: functional; conditions: YD626, 16 h
[4] = tested on: Acinetobacter baumannii; assay: Potentiation of colistin-induced antibacterial activity against Acinetobacter baumannii 17978 assessed as colistin MIC at 50 uM incubated for 16 hrs by broth microdilution method (reference value: 2 ug/ml); type: functional; conditions: Acinetobacter baumannii, 17978, 16 h
[5] = Hemolytic activity in sheep RBC at 200 uM incubated for 1 hr by UV spectrophotometry; type: ADME, cell-based, Ovis aries, Erythrocyte; conditions: sheep red blood cells (erythrocytes), read-out: Activity
In short: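 Red blood cells exposed to compound at 200 μM, with percent cell lysis recorded.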

[6] = tested on: Klebsiella pneumoniae; assay: Potentiation of colistin-induced antibacterial activity against Klebsiella pneumoniae 2210291 assessed as colistin MIC at 50 uM incubated for 16 hrs by broth microdilution method (reference value: 1 ug/ml); type: functional; conditions: Klebsiella pneumoniae, 2210291, 16 h
[7] = tested on: Acinetobacter baumannii; assay: Potentiation of colistin-induced antibacterial activity against Acinetobacter baumannii 17978 harbouring mcr-1 gene assessed as colistin MIC at 50 uM incubated for 16 hrs by broth microdilution method (reference value: 16 ug/ml); type: functional; conditions: Acinetobacter baumannii, 17978, 16 h
[8] = tested on: Escherichia coli; assay: Potentiation of colistin-induced antibacterial activity against Escherichia coli YD626 harbouring mcr-1 gene assessed as colistin MIC at 50 uM incubated for 16 hrs by broth microdilution method (reference value: 8 ug/ml); type: functional; conditions: YD626, 16 h
[9] = tested on: Klebsiella pneumoniae; assay: Potentiation of colistin-induced antibacterial activity against Klebsiella pneumoniae B9 assessed as reduction in colistin MIC at 15 uM incubated for 16 hrs by broth microdilution method (reference value: 512 ug/ml); type: functional; conditions: B9, 16 h
[10] = Cytotoxicity against mouse 4T1 cells assessed as reduction in cell viability in presence of 1 ug/ml colistin incubated for 18 hrs by MTT assay; type: cell-based
In short: (§1)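 4T1 mouse mammary tumor cells exposed to compound for 18 h, alone or together with colistin at 1 μg/mL. Medium then aspirated and replaced with 0.5 mg/mL MTT in culture medium for colorimetric viability read-out. CT50 taken as the concentration giving 50% cell viability.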

[11] = tested on: Klebsiella pneumoniae; assay: Potentiation of colistin-induced antibacterial activity against Klebsiella pneumoniae B9 assessed as reduction in colistin MIC at 10 uM incubated for 16 hrs by broth microdilution method (reference value: 512 ug/ml); type: functional; conditions: B9, 16 h
In short: (§2)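 Colistin MIC was measured against chromosomally colistin-resistant strains (K. pneumoniae B9, C3; A. baumannii 4106, among four strains) with adjuvant at fixed levels from 20 μM down to 7.5 μM. Fold reduction was reported against colistin alone, with the CLSI breakpoint taken as ≤2 μg/mL.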

[12] = tested on: Acinetobacter baumannii; assay: Potentiation of colistin-induced antibacterial activity against Acinetobacter baumannii 3941 assessed as reduction in colistin MIC at 20 uM incubated for 16 hrs by broth microdilution method (reference value: 512 ug/ml); type: functional; conditions: Acinetobacter baumannii, 3941, 16 h
[13] = Cytotoxicity against mouse 4T1 cells assessed as reduction in cell viability incubated for 18 hrs by MTT assay; type: cell-based; in short: as §1
[14] = tested on: Klebsiella pneumoniae; assay: Potentiation of colistin-induced antibacterial activity against Klebsiella pneumoniae C3 assessed as reduction in colistin MIC at 20 uM incubated for 16 hrs by broth microdilution method (reference value: 512 ug/ml); type: functional; conditions: C3, 16 h; in short: as §2
[15] = tested on: Klebsiella pneumoniae; assay: Potentiation of colistin-induced antibacterial activity against Klebsiella pneumoniae B9 assessed as reduction in colistin MIC at 7.5 uM incubated for 16 hrs by broth microdilution method (reference value: 512 ug/ml); type: functional; conditions: B9, 16 h
[16] = tested on: Acinetobacter baumannii; assay: Potentiation of colistin-induced antibacterial activity against Acinetobacter baumannii 3941 assessed as reduction in colistin MIC at 15 uM incubated for 16 hrs by broth microdilution method (reference value: 512 ug/ml); type: functional; conditions: Acinetobacter baumannii, 3941, 16 h
[17] = tested on: Acinetobacter baumannii; assay: Potentiation of colistin-induced antibacterial activity against Acinetobacter baumannii 17978 harbouring mcr-1 gene assessed as reduction in colistin MIC at 15 uM incubated for 16 hrs by broth microdilution method; type: functional, organism-based
In short: (§3)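 For the dose-response, colistin MIC was measured against mcr-1 plasmid-bearing E. coli, K. pneumoniae and A. baumannii while the adjuvant concentration was lowered stepwise (30, 15 μM, down to 5 μM). The aim was to find where the MIC rose above the 2 μg/mL CLSI susceptibility breakpoint.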

[18] = tested on: Klebsiella pneumoniae; assay: Potentiation of colistin-induced antibacterial activity against Klebsiella pneumoniae B9 assessed as reduction in colistin MIC at 5 uM incubated for 16 hrs by broth microdilution method (reference value: 512 ug/ml); type: functional; conditions: B9, 16 h
[19] = tested on: Klebsiella pneumoniae; assay: Potentiation of colistin-induced antibacterial activity against Klebsiella pneumoniae C3 assessed as reduction in colistin MIC at 10 uM incubated for 16 hrs by broth microdilution method (reference value: 512 ug/ml); type: functional; conditions: C3, 16 h
[20] = tested on: Klebsiella pneumoniae; assay: Potentiation of colistin-induced antibacterial activity against Klebsiella pneumoniae C3 assessed as reduction in colistin MIC at 15 uM incubated for 16 hrs by broth microdilution method (reference value: 512 ug/ml); type: functional; conditions: C3, 16 h
[21] = tested on: Acinetobacter baumannii; assay: Potentiation of colistin-induced antibacterial activity against Acinetobacter baumannii 4106 assessed as reduction in colistin MIC at 20 uM incubated for 16 hrs by broth microdilution method (reference value: 1024 ug/ml); type: functional; conditions: Acinetobacter baumannii, 4106, 16 h
[22] = tested on: Acinetobacter baumannii; assay: Potentiation of colistin-induced antibacterial activity against Acinetobacter baumannii 4106 assessed as reduction in colistin MIC at 15 uM incubated for 16 hrs by broth microdilution method (reference value: 1024 ug/ml); type: functional; conditions: Acinetobacter baumannii, 4106, 16 h
[23] = tested on: Acinetobacter baumannii; assay: Potentiation of colistin-induced antibacterial activity against Acinetobacter baumannii 4106 assessed as reduction in colistin MIC at 10 uM incubated for 16 hrs by broth microdilution method (reference value: 1024 ug/ml); type: functional; conditions: Acinetobacter baumannii, 4106, 16 h
[24] = tested on: Escherichia coli; assay: Potentiation of colistin-induced antibacterial activity against Escherichia coli YD626 harbouring mcr-1 gene assessed as reduction in colistin MIC at 15 uM incubated for 16 hrs by broth microdilution method; type: functional, organism-based; in short: as §3
[25] = tested on: Acinetobacter baumannii; assay: Potentiation of colistin-induced antibacterial activity against Acinetobacter baumannii 3941 assessed as reduction in colistin MIC at 10 uM incubated for 16 hrs by broth microdilution method (reference value: 512 ug/ml); type: functional; conditions: Acinetobacter baumannii, 3941, 16 h
[26] = tested on: Klebsiella pneumoniae; assay: Potentiation of colistin-induced antibacterial activity against Klebsiella pneumoniae 2210291 harbouring mcr-1 gene assessed as reduction in colistin MIC at 15 uM incubated for 16 hrs by broth microdilution method; type: functional, organism-based; in short: as §3
[27] = tested on: Klebsiella pneumoniae; assay: Potentiation of colistin-induced antibacterial activity against Klebsiella pneumoniae B9 assessed as reduction in colistin MIC at 20 uM incubated for 16 hrs by broth microdilution method (reference value: 512 ug/ml); type: functional; conditions: B9, 16 h
[28] = tested on: Klebsiella pneumoniae; assay: Potentiation of colistin-induced antibacterial activity against Klebsiella pneumoniae 2210291 harbouring mcr-1 gene assessed as reduction in colistin MIC at 15 uM incubated for 16 hrs by broth microdilution method (reference value: 16 ug/ml); type: functional; conditions: Klebsiella pneumoniae, 2210291, 16 h; in short: as §3
[29] = tested on: Acinetobacter baumannii; assay: Potentiation of colistin-induced antibacterial activity against Acinetobacter baumannii 17978 harbouring mcr-1 gene assessed as reduction in colistin MIC at 15 uM incubated for 16 hrs by broth microdilution method (reference value: 16 ug/ml); type: functional; conditions: Acinetobacter baumannii, 17978, 16 h; in short: as §3
[30] = tested on: Escherichia coli; assay: Potentiation of colistin-induced antibacterial activity against Escherichia coli YD626 harbouring mcr-1 gene assessed as reduction in colistin MIC at 15 uM incubated for 16 hrs by broth microdilution method (reference value: 8 ug/ml); type: functional; conditions: YD626, 16 h; in short: as §3

Compound | MIC [2] | MIC [3] | MIC [4] | MIC [6] | MIC [7] | MIC [8] | MIC [9] | MIC [11] | MIC [12] | MIC [14] | MIC [15] | MIC [16] | MIC [18] | MIC [19] | MIC [20] | MIC [21] | MIC [22] | MIC [23] | MIC [25] | MIC [27] | further results
CN(C)c1cc(NC(=O)CNC(C)(C)C)c(O)c2c1C[C@H]1C[C@H]3[C@H](N(C)C)C(O)=C(C(N)=O)C(=O)[C@@]3(O)C(O)=C1C2=O [TIGECYCLINE] |  |  |  |  |  |  |  |  |  |  |  |  |  |  |  |  |  |  |  |  | Activity [1]: 20%
CCCCc1ccc(NC(=O)NCCc2c[nH]c3ccc(Br)cc23)cc1 | 16 µg/mL | 1 µg/mL | 2 µg/mL | 0.5 µg/mL | 16 µg/mL | 8 µg/mL |  |  |  |  |  |  |  |  |  |  |  |  |  |  | hemolysis at 1 h, 200 µM [5]: < 2.5%
O=C(NCCc1c[nH]c2ccccc12)Nc1cc(Br)cc(Br)c1 | 1 µg/mL | 0.25 µg/mL | 0.5 µg/mL | 0.5 µg/mL | 1 µg/mL | 2 µg/mL | 0.5 µg/mL | 1 µg/mL | 8 µg/mL | 2 µg/mL | 4 µg/mL | 8 µg/mL | 32 µg/mL | 8 µg/mL | 4 µg/mL | 4 µg/mL | 4 µg/mL | 8 µg/mL | 16 µg/mL | ≤ 0.25 µg/mL | CC50 at 18 h [10]: 64.2 µM; CC50 at 18 h [13]: 86.2 µM; Activity [17]: Active; Activity [24]: Active; Activity [26]: Active
O=C(NCCc1c[nH]c2ccc(Br)cc12)Nc1ccc(Cl)c(Cl)c1 | 0.5 µg/mL | 0.25 µg/mL | 0.5 µg/mL | 0.5 µg/mL | 1 µg/mL | 0.5 µg/mL | 0.5 µg/mL | 1 µg/mL | 2 µg/mL | 1 µg/mL | 2 µg/mL | 4 µg/mL | 8 µg/mL | 4 µg/mL | 2 µg/mL | 2 µg/mL | 2 µg/mL | 4 µg/mL | 8 µg/mL | ≤ 0.25 µg/mL | MIC [28]: 1 µg/mL; MIC [29]: 1 µg/mL; MIC [30]: 1 µg/mL
